Measurements as given in ChEMBL document CHEMBL4014329, “Selective Inhibition of Escherichia coli RNA and DNA Topoisomerase I by Hoechst 33258 Derived Mono- and Bisbenzimidazoles” (J Med Chem, 2017).
Converted amounts (≈) assume the structure as drawn. The source made the active and inactive calls. The calls are words filed in the database; no cut-off is given here.

Key:
[1] = system: Staphylococcus epidermidis; assay: Antibacterial activity against Staphylococcus epidermidis ATCC 12384 after 24 hrs by microbroth dilution method; assay type: functional; conditions: ATCC 12384, 24 h
Method in brief: (§1)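 Microbroth dilution per CLSI guidelines. Organisms grown in Mueller−Hinton broth at 37 °C with shaking to log phase, pelleted, resuspended in 0.85% saline to OD625 0.1. Final inoculum 5 × 10^5 CFU/mL; triplicate; 24 h at 37 °C. OD625 read; MIC = lowest concentration completely inhibiting growth versus untreated controls.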

[2] = Inhibition of Escherichia coli DNA topoisomerase 1 using plasmid pBAD-GFPuv as substrate after 15 mins by agarose gel electrophoresis
Method in brief: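 E. coli topoisomerase I at 6 nM relaxing 150 ng supercoiled pBAD-GFPuv. 15 min at 37 °C, phenol-stopped, 1% agarose gel, ethidium stain. IC50 is the concentration leaving 50% DNA supercoiled; three independent determinations.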

[3] = system: Citrobacter freundii; assay: Antibacterial activity against Citrobacter freundii 4747CFAA after 24 hrs by microbroth dilution method; assay type: functional; method in brief: as §1
[4] = Binding affinity to dA60.dT60 B-DNA duplex (unknown origin) assessed as change in melting temperature at 10 uM by UV-vis spectrophotometric analysis
Method in brief: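 UV melting of dA60·dT60 at 1 μM/duplex with compound at 10 μM. Buffer 10 mM sodium cacodylate, 0.1 mM EDTA, 100 mM NaCl, pH 7.0; duplex pre-annealed from 95 °C. Compound stocks in DMSO diluted into buffer. Heating at 0.2 °C/min, monitored at 260 nm, points every 1.0 °C; Tm taken from derivatives.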

[5] = system: DU-145; assay: Cytotoxicity against human DU145 cells after 48 hrs by SRB assay; assay type: cell-based
Method in brief: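 Cells cultured per ATCC protocols, seeded and grown 24 h (37 °C, 5% CO2), then treated in triplicate at final 20, 10, 5, 2.5, 1.25, 0.625 and 0.0625 μM for 48 h. Fixed with cold TCA (16% final, 4 °C, 1 h), stained with SRB in 1% acetic acid, dye solubilized in 10 mM Tris base, A560 read. IC50 derived; study in duplicate.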

[6] = system: Staphylococcus aureus; assay: Antibacterial activity against methicillin-resistant Staphylococcus aureus A960649 after 24 hrs by microbroth dilution method; assay type: functional; conditions: A960649, 24 h
Method in brief: (§2)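 Mueller-Hinton broth cultures grown at 37 °C with shaking to log phase, pelleted, resuspended in 0.85% saline to OD625 0.1. Broth microdilution per CLSI guidelines, final inoculum 5 × 10^5 CFU/mL, in triplicate, 24 h at 37 °C. Growth read as OD625. MIC is the lowest concentration giving complete growth inhibition versus untreated controls.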

[7] = system: Staphylococcus aureus; assay: Antibacterial activity against Staphylococcus aureus ATCC 33591 after 24 hrs by microbroth dilution method; assay type: functional; conditions: ATCC 33591, 24 h; method in brief: as §1
[8] = system: Enterococcus faecalis; assay: Antibacterial activity against Enterococcus faecalis ATCC 29212 after 24 hrs by microbroth dilution method; assay type: functional; conditions: ATCC 29212, 24 h; method in brief: as §1
[9] = system: Enterobacter cloacae; assay: Antibacterial activity against Enterobacter cloacae ATCC 13047 after 24 hrs by microbroth dilution method; assay type: functional; conditions: ATCC 13047, 24 h; method in brief: as §1
[10] = Binding affinity to dA60.dT60 B-DNA duplex (unknown origin) assessed as induction of biphasic transition at <5 uM by UV-vis spectrophotometric analysis
[11] = system: Pseudomonas aeruginosa; assay: Antibacterial activity against Pseudomonas aeruginosa ATCC 27853 after 24 hrs by microbroth dilution method; assay type: functional; conditions: ATCC 27853, 24 h; method in brief: as §1
[12] = system: Klebsiella pneumoniae; assay: Antibacterial activity against Klebsiella pneumoniae NR15410 after 24 hrs by microbroth dilution method; assay type: functional; conditions: NR15410, 24 h; method in brief: as §1
[13] = system: Acinetobacter baumannii; assay: Antibacterial activity against Acinetobacter baumannii ATCC 19606 after 24 hrs by microbroth dilution method; assay type: functional; conditions: ATCC 19606 = CIP 70.34 = JCM 6841, 24 h; method in brief: as §1
[14] = system: Escherichia coli; assay: Antibacterial activity against Escherichia coli ATCC 25922 after 24 hrs by microbroth dilution method; assay type: functional; conditions: ATCC 25922, 24 h; method in brief: as §1
[15] = system: Shigella flexneri; assay: Antibacterial activity against Shigella flexneri 2457NR517 after 24 hrs by microbroth dilution method; assay type: functional; conditions: 2457NR517, 24 h; method in brief: as §2
[16] = system: Staphylococcus aureus; assay: Antibacterial activity against Staphylococcus aureus ATCC 29213 after 24 hrs by microbroth dilution method; assay type: functional; conditions: ATCC 29213, 24 h; method in brief: as §1
[17] = system: Staphylococcus aureus; assay: Antibacterial activity against methicillin-resistant Staphylococcus aureus 33591 after 24 hrs by microbroth dilution method; assay type: functional; conditions: Staphylococcus aureus, 33591, 24 h; method in brief: as §2
[18] = system: Enterococcus faecium; assay: Antibacterial activity against Enterococcus faecium BM4105RF after 24 hrs by microbroth dilution method; assay type: functional; method in brief: as §2
[19] = system: Escherichia coli; assay: Inhibition of Escherichia coli RNA topoisomerase 1 using circular RNA as substrate up to 50 uM after 1.5 hrs by SDS-PAGE analysis
Method in brief: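 10 nM E. coli topoisomerase I premixed with reaction buffer and inhibitor diluted in DMSO, then circular RNA substrate added; 1.5 h incubation. Stopped with proteinase K/SDS/EDTA buffer. Trefoil RNA knot product separated from circular substrate on 15% TBE−urea gels and detected by phosphorimaging. DMSO-only control included.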

[20] = system: Escherichia coli; assay: Antibacterial activity against Escherichia coli K-12 after 24 hrs by microbroth dilution method; assay type: functional; conditions: K-12, 24 h; method in brief: as §1
[21] = system: Escherichia coli; assay: Inhibition of Escherichia coli DNA gyrase using relaxed plasmid pBAD-GFPuv as substrate after 30 mins by agarose gel electrophoresis

| Compound | MIC [1] | MIC [3] | ΔTm [4] | MIC [6] | MIC [7] | MIC [8] | MIC [9] | Activity [10] | MIC [11] | MIC [12] | MIC [13] | MIC [14] | MIC [15] | MIC [16] | MIC [17] | MIC [18] | MIC [20] | other results |
| --- | --- | --- | --- | --- | --- | --- | --- | --- | --- | --- | --- | --- | --- | --- | --- | --- | --- | --- |
| C#CCOCCOCCOCCOCCOCCOCCOc1ccc(-c2nc3ccc(-c4nc5ccc(N6CCN(C)CC6)cc5[nH]4)cc3[nH]2)cc1 | 16 to 32 µg/mL (≈ 22 to 44 µM) | > 32 µg/mL | 13.1 °C | > 32 µg/mL | 16 to 32 µg/mL (≈ 22 to 44 µM) | 16 to 32 µg/mL (≈ 22 to 44 µM) | > 32 µg/mL | Active | 16 to 32 µg/mL (≈ 22 to 44 µM) | > 32 µg/mL | > 32 µg/mL | 16 to 32 µg/mL (≈ 22 to 44 µM) | ≥ 32 µg/mL | 16 to 32 µg/mL (≈ 22 to 44 µM) | > 32 µg/mL | ≥ 32 µg/mL | 2 to 4 µg/mL (≈ 2.75 to 5.5 µM) | IC50 [2]: > 50 µM; IC50 ([5]; Homo sapiens, DU-145, 48 h): > 10 µM; inhibition [19]: inactive |
| CN1CCN(c2ccc3nc(-c4ccc(OCCCNC(=O)OC(C)(C)C)cc4)[nH]c3c2)CC1 | > 32 µg/mL | > 32 µg/mL | 1 °C | > 32 µg/mL | 16 to 32 µg/mL (≈ 34.4 to 68.7 µM) | 16 to 32 µg/mL (≈ 34.4 to 68.7 µM) | > 32 µg/mL | Active | 16 µg/mL (≈ 34.4 µM) | > 32 µg/mL | > 32 µg/mL | 16 µg/mL (≈ 34.4 µM) | > 32 µg/mL | 16 to 32 µg/mL (≈ 34.4 to 68.7 µM) | > 32 µg/mL | > 32 µg/mL | 16 µg/mL (≈ 34.4 µM) | – |
| C#CCOCCCCOc1ccc(-c2nc3ccc(-c4nc5ccc(N6CCN(C)CC6)cc5[nH]4)cc3[nH]2)cc1 | 4 µg/mL (≈ 7.48 µM) | – | – | 1 to 2 µg/mL (≈ 1.87 to 3.74 µM) | – | – | > 32 µg/mL | – | 16 µg/mL (≈ 29.9 µM) | > 32 µg/mL | 8 µg/mL (≈ 15 µM) | 8 to 16 µg/mL (≈ 15 to 29.9 µM) | 4 µg/mL (≈ 7.48 µM) | – | 1 µg/mL (≈ 1.87 µM) | 1 to 2 µg/mL (≈ 1.87 to 3.74 µM) | – | Activity ([5]; human, du-145, 48 h): Toxic; inhibition [21]: inactive; inhibition [19]: inactive |
| C#CCOCCCCCCOc1ccc(-c2nc3ccc(N4CCN(C)CC4)cc3[nH]2)cc1 | > 32 µg/mL | > 32 µg/mL | 1.4 °C | > 32 µg/mL | 16 to 32 µg/mL (≈ 35.8 to 71.7 µM) | 16 to 32 µg/mL (≈ 35.8 to 71.7 µM) | > 32 µg/mL | Active | 16 µg/mL (≈ 35.8 µM) | > 32 µg/mL | > 32 µg/mL | 16 µg/mL (≈ 35.8 µM) | > 32 µg/mL | 16 to 32 µg/mL (≈ 35.8 to 71.7 µM) | > 32 µg/mL | > 32 µg/mL | 16 µg/mL (≈ 35.8 µM) | – |
| C#CCCCCCCc1cn(CCOc2ccc(-c3nc4ccc(N5CCN(C)CC5)cc4[nH]3)cc2)nn1 | > 32 µg/mL | > 32 µg/mL | 0.5 °C | – | 16 to 32 µg/mL (≈ 31.3 to 62.5 µM) | 16 to 32 µg/mL (≈ 31.3 to 62.5 µM) | > 32 µg/mL | Active | 16 µg/mL (≈ 31.3 µM) | > 32 µg/mL | > 32 µg/mL | 16 µg/mL (≈ 31.3 µM) | > 32 µg/mL | 16 to 32 µg/mL (≈ 31.3 to 62.5 µM) | – | > 32 µg/mL | 16 µg/mL (≈ 31.3 µM) | – |
| Oc1ccc(-c2nc3ccccc3[nH]2)cc1 | > 32 µg/mL | > 32 µg/mL | 0 °C | > 32 µg/mL | 16 to 32 µg/mL (≈ 76.1 to 152 µM) | 16 µg/mL (≈ 76.1 µM) | > 32 µg/mL | Active | 16 µg/mL (≈ 76.1 µM) | > 32 µg/mL | 16 to 32 µg/mL (≈ 76.1 to 152 µM) | 16 µg/mL (≈ 76.1 µM) | > 32 µg/mL | 16 to 32 µg/mL (≈ 76.1 to 152 µM) | > 32 µg/mL | > 32 µg/mL | 16 µg/mL (≈ 76.1 µM) | – |
| C#CCOc1ccc(-c2nc3ccc(N4CCN(C)CC4)cc3[nH]2)cc1 | > 32 µg/mL | > 32 µg/mL | 2.6 °C | > 32 µg/mL | 16 to 32 µg/mL (≈ 46.2 to 92.4 µM) | 16 to 32 µg/mL (≈ 46.2 to 92.4 µM) | > 32 µg/mL | Active | 16 µg/mL (≈ 46.2 µM) | > 32 µg/mL | > 32 µg/mL | 16 µg/mL (≈ 46.2 µM) | > 32 µg/mL | ≥ 32 µg/mL | > 32 µg/mL | > 32 µg/mL | 16 µg/mL (≈ 46.2 µM) | – |
| CN1CCN(c2cc(C(=O)O)c3nc(-c4ccc(O)cc4)[nH]c3c2)CC1 | – | – | 0 °C | – | > 32 µg/mL | > 32 µg/mL | – | Active | > 32 µg/mL | – | – | > 32 µg/mL | – | > 32 µg/mL | – | – | > 32 µg/mL | – |
